Measured values of several laboratories.
Each line is one published result; the experiments were not run side by side. pEC50: −log10 of the molar value. In brackets after ≈: the same amount, converted by molar mass.

| SMILES | organism | test | test system | conditions | quantity | value |
| --- | --- | --- | --- | --- | --- | --- |
| CC1(C)CC[C@]2(NC(=O)NCCN3CCCC3)CC[C@]3(C)C(=CC[C@@H]4[C@@]5(C)CC[C@@H]6OC(C)(C)OC[C@@]6(C)[C@@H]5CC[C@]43C)[C@@H]2C1 | Leishmania mexicana | parasite growth, resazurin | – | 50 µM, amastigote | inhibition | 99.1% |
| Cc1ccc(-c2nc3ccccc3s2)cc1NC(=O)c1cc([N+](=O)[O-])c(N2CCCCC2)cc1Cl | Leishmania mexicana | parasite growth | J774.A1 | intracellular, amastigote | pEC50 | < 5.00 |
| CC1(C)CC[C@]2(C(=O)O)CC[C@]3(C)C(=CC[C@@H]4[C@@]5(C)CC[C@H](O[C@@H]6OC[C@H](O)[C@H](O)[C@H]6O)[C@@](C)(CO)[C@@H]5CC[C@]43C)[C@@H]2C1 | Leishmania mexicana | parasite growth, resazurin | – | 50 µM, amastigote | inhibition | 96.9% |
| O=C(O)CN1C(=O)/C(=C/c2ccc(-c3ccc(N(c4ccccc4)c4ccccc4)cc3)cc2)NC1=S | Staphylococcus epidermidis | microbial killing, broth dilution | ATCC12228 | – | MBC | 3.9 µg/mL (≈ 7.71 µM) |
| O=C(Nc1ccccc1-c1ccc(F)c(F)c1)c1nccnc1C(F)(F)F | Verticillium | microbial growth | – | – | EC50 | 11 µg/mL |
| O=C(Nc1cncc(-c2nc3ccccc3o2)c1)c1cc([N+](=O)[O-])c(N2CCNCC2)cc1Cl | Leishmania mexicana | parasite growth | J774.A1 | intracellular, amastigote | pEC50 | 6.12 |
| O=C1NC(=S)N/C1=C\c1c2ccccc2c(-c2ccc(N(c3ccccc3)c3ccccc3)cc2)c2ccccc12 | Staphylococcus epidermidis | microbial growth, broth dilution | ATCC12228 | – | MIC | > 1000 µg/mL |
| CC1(C)CC[C@]2(NC(=O)N3CCC[C@H]3CN3CCCC3)CC[C@]3(C)C(=CC[C@@H]4[C@@]5(C)CC[C@@H]6OC(C)(C)OC[C@@]6(C)[C@@H]5CC[C@]43C)[C@@H]2C1 | Leishmania mexicana | parasite growth, resazurin | – | 50 µM, amastigote | inhibition | 97.6% |
| Cc1ccc(-c2nc3ccccc3s2)cc1NC(=O)c1cc([N+](=O)[O-])c(NCCN)cc1Cl | Leishmania mexicana | parasite growth | J774.A1 | intracellular, amastigote | pEC50 | 6.60 |
